Experimental data: ChEMBL document CHEMBL4665824, “Characterization and Discovery of a Selective Small-Molecule Modulator of Mitochondrial Complex I Targeting a Unique Binding Site” (J Med Chem, 2020)
The source made the active and inactive calls. The calls are words filed in the database; no cut-off is given here.

Legend:
[1] = system: MC65; experiment: Inhibition of mitochondrial complex 1 in human MC65 cells assessed as inhibition of ROS production incubated for 48 hrs by mitoSOX fluorescence based flow cytometry; format: cell-based
In short: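 MC65 cells in Opti-MEM (1.6×10^6/well) incubated with compound at 37 °C for 48 h, with or without tetracycline. Collected into HBSS and stained with mitoSOX (2.5 μM) 20 min at 37 °C. Washed twice, then mean fluorescence intensity read by flow cytometry.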

[2] = system: MC65; experiment: Inhibition of mitochondrial complex 1 in human MC65 cells assessed as inhibition of antimycin A-induced ROS production at 1 to 3 uM incubated for 12 hrs by mitoSOX fluorescence based flow cytometry; format: cell-based; conditions: dose microM 1-3, time 12.0 hrs
[3] = system: SH-SY5Y; experiment: Inhibition of mitochondrial complex 1 in human SH-SY5Y cells assessed as inhibition of MPP+-induced mitochondrial depolarization incubated for 24 hrs by fluorescence based assay; format: cell-based
In short: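 SH-SY5Y cells (4×10^5 per well) were co-treated with compound and MPP+ (30 μM) for 24 h at 37 °C. TMRM was then added to 100 nM final for 30 min. Cells were trypsinized, pelleted, resuspended in PBS, and membrane potential fluorescence was read by flow cytometry.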

[4] = system: Cortical neuron; experiment: Inhibition of mitochondrial complex 1 in mouse cortical neurons assessed as inhibition of MPP+-induced mitochondrial depolarization incubated for 24 hrs by fluorescence based assay
In short: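 Primary cortical neurons from E15.5 C57BL/6J embryos (DIV 14; 5×10^4 cells/well) were given compound plus MPP+ for 24 h. They were then loaded with TMRM (1 μM final, 30 min) and washed twice with PBS. Dye was released with 50% DMSO/0.5% Triton in water and read at Ex/Em 548/574 nm.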

[5] = system: SH-SY5Y; experiment: Inhibition of mitochondrial complex 1 in human SH-SY5Y cells assessed as inhibition of MPP+-induced mitochondrial depolarization in presence of 10 uM trolox incubated for 24 hrs by fluorescence based assay; format: cell-based
In short: (§1)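 SH-SY5Y cells (4×10^5/well) treated with compound, NAC (10 μM) or trolox (10 μM) plus MPP+ (30 μM) for 24 h. TMRM added at 100 nM final for 30 min. Cells trypsinized, resuspended in PBS and read by flow cytometry.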

[6] = system: SH-SY5Y; experiment: Inhibition of mitochondrial complex 1 in human SH-SY5Y cells assessed as inhibition of MPP+-induced mitochondrial depolarization in presence of 10 uM NAC incubated for 24 hrs by fluorescence based assay; format: cell-based; in short: as §1
[7] = system: MC65; experiment: Effect on mitochondrial membrane potential in human MC65 cells at 0.3 to 1 uM incubated for 48 hrs by flow cytometry; format: functional, cell-based; conditions: dose microM 0.3-1, time 48.0 hrs
[8] = system: MC65; experiment: Effect on ATP content in human MC65 cells at 0.1 to 1 uM incubated for 48 hrs; format: functional, cell-based; conditions: dose microM 0.1-1, time 48.0 hrs
[9] = species: Mus musculus; experiment: Inhibition of mitochondrial complex 1 in permeabilized mouse brain mitochondria assessed as reduction in ROS production at 2 to 6 uM incubated for 1 hr in presence of NADH by Amplex Red and horseradish peroxidase based assay; conditions: dose microM 2-6, time 1.0 hrs
In short: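 Permeabilized mouse brain mitochondria (0.1 mg protein/ml) were pretreated with compound for 1 h at 30 °C. H2O2 release was triggered with NADH (10 μM) and detected by Amplex Red (50 μM) oxidation with HRP (0.1 U/ml) at Ex/Em 530/590 nm. Output was calibrated against an H2O2 standard curve (linear to 2 μM). N=6, mean ± SEM, Student t-test.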

[10] = species: Mus musculus; experiment: Inhibition of mitochondrial complex 1 in C57BL/6 mouse cerebral cortex mitochondria assessed as modulation of maximal rate of ADP-stimulated respiration of pyruvate at 2 uM
In short: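 Mitochondria isolated from C57BL/6 mouse cerebral cortex (N=6) with vehicle or 2 μM compound. Oxygen consumption measured by Clark-type electrode at 30 °C with pyruvate/malate (20/5 mM) or succinate (20 mM). ADP-stimulated (state 3) and state 4 rates recorded; RCR taken as state 3/state 4, with ADP/O also derived.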

[11] = species: Mus musculus; experiment: Inhibition of mitochondrial complex 2 in C57BL/6 mouse cerebral cortex mitochondria assessed as modulation of maximal rate of ADP-stimulated respiration of succinate at 2 uM
[12] = species: Mus musculus; experiment: Inhibition of mitochondrial complex 1 in C57BL/6 mouse cerebral cortex mitochondria assessed as reduction in ETC enzymatic activity at 2 uM relative to control
In short: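 Detergent-solubilized mouse brain mitochondria (N=6) treated with 2 μM compound, then electron transport chain enzyme activities determined.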

[13] = Inhibition of mitochondrial complex 1 in 5 months old transgenic AD mouse model assessed as suppression of maximal rate of ADP-stimulated respiration of pyruvate at 50 mg/kg, po dosed 5 times/week for 2 weeks; format: functional; conditions: 336 h
[14] = system: Mus musculus; experiment: Inhibition of mitochondrial complex 1 in 5 months old transgenic AD mouse model assessed as suppression of state 3 respiration of pyruvate at 50 mg/kg, po dosed 5 times/week for 2 weeks; format: functional, organism-based
[15] = system: Mus musculus; experiment: Effect on respiratory control ratio in 5 months old transgenic AD mouse model at 50 mg/kg, po dosed 5 times/week for 2 weeks; format: functional, organism-based
[16] = system: Mus musculus; experiment: Effect on ADP/O ratio in 5 months old transgenic AD mouse model at 50 mg/kg, po dosed 5 times/week for 2 weeks; format: functional, organism-based
[17] = Inhibition of mitochondrial complex 1 in 10 months old transgenic AD mouse model assessed as suppression of maximal rate of ADP-stimulated respiration of pyruvate at 50 mg/kg, po QD for 8 weeks; format: functional; conditions: 1344 h
[18] = system: Mus musculus; experiment: Inhibition of mitochondrial complex 1 in 10 months old transgenic AD mouse model assessed as suppression of state 3 respiration of pyruvate at 50 mg/kg, po QD for 8 weeks; format: functional, organism-based
[19] = system: Mus musculus; experiment: Effect on respiratory control ratio in 5 months old transgenic AD mouse model in presence of pyruvate and malate at 50 mg/kg, po dosed 5 times/week for 2 weeks (4.1 +/- 0.7); format: functional
[20] = Effect on ADP/O ratio in 5 months old transgenic AD mouse model in presence of pyruvate and malate at 50 mg/kg, po dosed 5 times/week for 2 weeks (2.6 +/- 0.2); format: functional
[21] = system: Mus musculus; experiment: Effect on respiratory control ratio in 5 months old transgenic AD mouse model in presence of succinate at 50 mg/kg, po dosed 5 times/week for 2 weeks (2.5 +/- 0. 2); format: functional
[22] = Effect on ADP/O ratio in 5 months old transgenic AD mouse model in presence of succinate at 50 mg/kg, po dosed 5 times/week for 2 weeks (1.4 +/- 0.1); format: functional
[23] = system: Cerebral cortex; experiment: Effect on ADP/O ratio in C57BL/6 mouse cerebral cortex mitochondria at 2 uM (reference value: 2.9)
[24] = system: Cerebral cortex; experiment: Effect on respiratory control ratio in C57BL/6 mouse cerebral cortex mitochondria at 2 uM (reference value: 5.3)
[25] = system: MC65; experiment: Inhibition of mitochondrial complex 1 in human MC65 cells assessed as inhibition of rotenone-induced ROS production by measuring ROS production rate at 1 uM incubated for 12 hrs by mitoSOX fluorescence based flow cytometry (reference value: 8.3 RFU/min)
[26] = system: Cortical neuron; experiment: Inhibition of mitochondrial complex 1 in mouse cortical neurons assessed as inhibition of rotenone-induced ROS production by measuring ROS production rate at 1 uM incubated for 12 hrs by mitoSOX fluorescence based flow cytometry (Rvb =3.3 RFU/min)

COc1ccc2[nH]cc(CCNC(=O)CC(=O)CCc3ccc(O)cc3)c2c1
inhibition [1]: Dose-dependent effect | inhibition [2]: inactive | inhibition [3]: Dose-dependent effect | inhibition [4]: Dose-dependent effect | inhibition [5]: Active | inhibition [6]: Active | Activity [7]: inactive | Activity [8]: inactive | inhibition [9]: Active | inhibition [10]: Active | inhibition [11]: inactive | inhibition [12]: 20% | inhibition in vivo at 50 mg/kg [13]: 9% | inhibition [14]: Active | Activity [15]: inactive | Activity [16]: inactive | inhibition in vivo at 50 mg/kg [17]: 25% | inhibition [18]: Active | Ratio [19]: 4.2 | Ratio [20]: 2.6 | Ratio [21]: 2.7 | Ratio [22]: 1.3 | Ratio [23]: 3.1 | Ratio [24]: 4.7 | Activity [25]: 5.8 RFU/min | Activity [26]: 2 RFU/min
